# Measurements reported in article PMC6247064 (Cancer Science, 2018).
# System: Japanese patients with advanced solid tumors
# Assay: Phase 1 study: safety, tolerability, DLT and treatment-emergent adverse events
# Type: in vivo, human
# Outline: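 Open-label single-arm dose levels of 80 or 105 mg/m2 IV were given on day 1 of 14-day cycles, with at most 6 patients per level. Adverse events were graded by CTCAE v4.03. DLTs were related events in cycle 1 meeting predefined hematologic or nonhematologic criteria. Tolerability required a cycle 1 DLT rate <33%. Primary G-CSF prophylaxis was barred during DLT evaluation; G-CSF was allowed for treatment-emergent neutropenia and as secondary prophylaxis.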
compound,measurement,setting,value
COc1cccc(OCCCN)c1-c1cc(Nc2cnc(C#N)cn2)n[nH]1 [Prexasertib],Serious AE reported in one patient,"80 mg/m^2, 2 (anemia and thrombocytopenia) related to study treatment, constipation not",3 serious AE
same,TEAE related to study treatment: Anemia,"80 mg/m^2 N = 6, Any grade",3 (50.0) n (%)
same,TEAE related to study treatment: Any,"80 mg/m^2 N = 6, Any grade",6 (100) n (%)
same,TEAE related to study treatment: Atrial fibrillation,"80 mg/m^2 N = 6, Any grade",1 (16.7) n (%)
same,TEAE related to study treatment: Constipation,"80 mg/m^2 N = 6, Any grade",2 (33.3) n (%)
same,TEAE related to study treatment: ECG QT prolonged,"80 mg/m^2 N = 6, Any grade",2 (33.3) n (%)
same,TEAE related to study treatment: Fatigue,"80 mg/m^2 N = 6, Any grade",1 (16.7) n (%)
same,TEAE related to study treatment: Febrile neutropenia,"80 mg/m^2 N = 6, Any grade",1 (16.7) n (%)
same,TEAE related to study treatment: Headache,"80 mg/m^2 N = 6, Any grade",0 n (%)
same,TEAE related to study treatment: Hypocalcemia,"80 mg/m^2 N = 6, Any grade",0 n (%)
same,TEAE related to study treatment: Leukopenia,"80 mg/m^2 N = 6, Any grade",6 (100) n (%)
same,TEAE related to study treatment: Lung infection,"80 mg/m^2 N = 6, Any grade",1 (16.7) n (%)
same,TEAE related to study treatment: Lymphocytopenia,"80 mg/m^2 N = 6, Any grade",2 (33.3) n (%)
same,TEAE related to study treatment: Nausea,"80 mg/m^2 N = 6, Any grade",2 (33.3) n (%)
same,TEAE related to study treatment: Neutropenia,"80 mg/m^2 N = 6, Any grade",5 (83.3) n (%)
same,TEAE related to study treatment: Pyrexia,"80 mg/m^2 N = 6, Any grade",1 (16.7) n (%)
same,TEAE related to study treatment: Rash,"80 mg/m^2 N = 6, Any grade",1 (16.7) n (%)
same,TEAE related to study treatment: Rash maculopapular,"80 mg/m^2 N = 6, Any grade",1 (16.7) n (%)
same,TEAE related to study treatment: SVE (supraventricular extrasystoles),"80 mg/m^2 N = 6, Any grade",1 (16.7) n (%)
same,TEAE related to study treatment: Stomatitis,"80 mg/m^2 N = 6, Any grade",1 (16.7) n (%)
same,TEAE related to study treatment: Thrombocytopenia,"80 mg/m^2 N = 6, Any grade",4 (66.7) n (%)
same,TEAE related to study treatment: Anemia,"80 mg/m^2 N = 6, Grade 3",1 (16.7) n (%)
same,TEAE related to study treatment: Any,"80 mg/m^2 N = 6, Grade 3",2 (33.3) n (%)
same,TEAE related to study treatment: Atrial fibrillation,"80 mg/m^2 N = 6, Grade 3",0 n (%)
same,TEAE related to study treatment: Constipation,"80 mg/m^2 N = 6, Grade 3",0 n (%)
same,TEAE related to study treatment: ECG QT prolonged,"80 mg/m^2 N = 6, Grade 3",0 n (%)
same,TEAE related to study treatment: Fatigue,"80 mg/m^2 N = 6, Grade 3",0 n (%)
same,TEAE related to study treatment: Febrile neutropenia,"80 mg/m^2 N = 6, Grade 3",0 n (%)
same,TEAE related to study treatment: Headache,"80 mg/m^2 N = 6, Grade 3",0 n (%)
same,TEAE related to study treatment: Hypocalcemia,"80 mg/m^2 N = 6, Grade 3",0 n (%)
same,TEAE related to study treatment: Leukopenia,"80 mg/m^2 N = 6, Grade 3",1 (16.7) n (%)
same,TEAE related to study treatment: Lung infection,"80 mg/m^2 N = 6, Grade 3",0 n (%)
same,TEAE related to study treatment: Lymphocytopenia,"80 mg/m^2 N = 6, Grade 3",1 (16.7) n (%)
same,TEAE related to study treatment: Nausea,"80 mg/m^2 N = 6, Grade 3",0 n (%)
same,TEAE related to study treatment: Neutropenia,"80 mg/m^2 N = 6, Grade 3",1 (16.7) n (%)
same,TEAE related to study treatment: Pyrexia,"80 mg/m^2 N = 6, Grade 3",0 n (%)
same,TEAE related to study treatment: Rash,"80 mg/m^2 N = 6, Grade 3",0 n (%)
same,TEAE related to study treatment: Rash maculopapular,"80 mg/m^2 N = 6, Grade 3",0 n (%)
same,TEAE related to study treatment: SVE (supraventricular extrasystoles),"80 mg/m^2 N = 6, Grade 3",0 n (%)
same,TEAE related to study treatment: Stomatitis,"80 mg/m^2 N = 6, Grade 3",0 n (%)
same,TEAE related to study treatment: Thrombocytopenia,"80 mg/m^2 N = 6, Grade 3",2 (33.3) n (%)
same,TEAE related to study treatment: Anemia,"80 mg/m^2 N = 6, Grade 3 + 4",2 (33.3) n (%)
same,TEAE related to study treatment: Any,"80 mg/m^2 N = 6, Grade 3 + 4",6 (100) n (%)
same,TEAE related to study treatment: Atrial fibrillation,"80 mg/m^2 N = 6, Grade 3 + 4",0 n (%)
same,TEAE related to study treatment: Constipation,"80 mg/m^2 N = 6, Grade 3 + 4",0 n (%)
same,TEAE related to study treatment: ECG QT prolonged,"80 mg/m^2 N = 6, Grade 3 + 4",0 n (%)
same,TEAE related to study treatment: Fatigue,"80 mg/m^2 N = 6, Grade 3 + 4",0 n (%)
same,TEAE related to study treatment: Febrile neutropenia,"80 mg/m^2 N = 6, Grade 3 + 4",1 (16.7) n (%)
same,TEAE related to study treatment: Headache,"80 mg/m^2 N = 6, Grade 3 + 4",0 n (%)
same,TEAE related to study treatment: Hypocalcemia,"80 mg/m^2 N = 6, Grade 3 + 4",0 n (%)
same,TEAE related to study treatment: Leukopenia,"80 mg/m^2 N = 6, Grade 3 + 4",4 (66.7) n (%)
same,TEAE related to study treatment: Lung infection,"80 mg/m^2 N = 6, Grade 3 + 4",0 n (%)
same,TEAE related to study treatment: Lymphocytopenia,"80 mg/m^2 N = 6, Grade 3 + 4",1 (16.7) n (%)
same,TEAE related to study treatment: Nausea,"80 mg/m^2 N = 6, Grade 3 + 4",0 n (%)
same,TEAE related to study treatment: Neutropenia,"80 mg/m^2 N = 6, Grade 3 + 4",4 (66.7) n (%)
same,TEAE related to study treatment: Pyrexia,"80 mg/m^2 N = 6, Grade 3 + 4",0 n (%)
same,TEAE related to study treatment: Rash,"80 mg/m^2 N = 6, Grade 3 + 4",0 n (%)
same,TEAE related to study treatment: Rash maculopapular,"80 mg/m^2 N = 6, Grade 3 + 4",0 n (%)
same,TEAE related to study treatment: SVE (supraventricular extrasystoles),"80 mg/m^2 N = 6, Grade 3 + 4",0 n (%)
same,TEAE related to study treatment: Stomatitis,"80 mg/m^2 N = 6, Grade 3 + 4",0 n (%)
same,TEAE related to study treatment: Thrombocytopenia,"80 mg/m^2 N = 6, Grade 3 + 4",3 (50.0) n (%)
same,TEAE related to study treatment: Anemia,"80 mg/m^2 N = 6, Grade 4",1 (16.7) n (%)
same,TEAE related to study treatment: Any,"80 mg/m^2 N = 6, Grade 4",4 (66.7) n (%)
same,TEAE related to study treatment: Atrial fibrillation,"80 mg/m^2 N = 6, Grade 4",0 n (%)
same,TEAE related to study treatment: Constipation,"80 mg/m^2 N = 6, Grade 4",0 n (%)
same,TEAE related to study treatment: ECG QT prolonged,"80 mg/m^2 N = 6, Grade 4",0 n (%)
same,TEAE related to study treatment: Fatigue,"80 mg/m^2 N = 6, Grade 4",0 n (%)
